Experimental data published in ChEMBL document CHEMBL1671691 (Antimicrob Agents Chemother, 2010).

Key:
[1] = tested on: Influenza A virus; assay: Antiviral activity against adamantane-resistant zanamivir-,oseltamivir-susceptible Influenza A virus (A/Washington/01/2007(H3N2)) harboring M2 S31N mutant infected in MDCK cells assessed as inhibition of viral replication after 3 days by microscopic analysis using crystal violet stain; type: functional, organism-based
Procedure, shortened: (§1)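 Confluent MDCK-ATCC monolayers infected with virus diluted to give 15–45 plaques/well. Adsorption 1 h at 37°C without drug, then washed. Overlaid with 0.8% agarose in MEM containing drug plus TPCK-trypsin: 3 μg/ml for seasonal viruses, 2 μg/ml for 2009 A(H1N1). Incubated 3 days at 37°C, 5% CO2. Ethanol-fixed, crystal violet-stained, plaques counted. EC50 by curve fit; duplicates on three occasions, mean ± SD.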

[2] = tested on: Influenza B virus; assay: Antiviral activity against oseltamivir-susceptible zanamivir-, adamantane-resistant Influenza B virus B/Memphis/20/1996 harboring neuraminidase R152K mutant infected in MDCK cells assessed as inhibition of viral replication after 3 days by microscopic analysis using crystal violet stain; type: functional, cell-based, B/Memphis/20/96
[3] = tested on: Influenza A virus; assay: Antiviral activity against oseltamivir-susceptible zanamivir-, adamantane-resistant Influenza A virus (A/Texas/12/2007 (clone)(H3N2)) harboring neuraminidase E119I mutant and harboring M2 S31N mutant infected in MDCK cells assessed as inhibition of viral replication after 3 days by microscopic analysis using crystal violet stain; type: functional, organism-based, Influenza A virus (A/Texas/12/2007(H3N2))
[4] = tested on: Influenza A virus; assay: Antiviral activity against adamantane-resistant zanamivir-,oseltamivir-susceptible Influenza A virus (A/Florida/01/2009(H3N2)) harboring M2 S31N mutant infected in MDCK cells assessed as inhibition of viral replication after 3 days by microscopic analysis using crystal violet stain; type: functional, organism-based; procedure, shortened: as §1
[5] = tested on: Influenza B virus; assay: microbe, parasite or virus in culture; settings: B/Memphis/20/96, MDCK, 72 h
[6] = tested on: Influenza A virus; assay: Antiviral activity against adamantane-, zanamivir-susceptible oseltamivir-resistant Influenza A virus (A/Georgia/20/2006(H1N1)) harboring neuraminidase H274Y mutant infected in MDCK cells assessed as inhibition of viral replication after 3 days by microscopic analysis using crystal violet stain; type: functional, organism-based; procedure, shortened: as §1

For `NC(=O)c1ncn([C@@H]2O[C@H](CO)[C@@H](O)[C@H]2O)n1` [RIBAVIRIN], the EC50 [1] was 35.6 µM, the EC50 [2] was 25 µM and the EC50 [3] was 46.7 µM. The EC50 [4] was 20.9 µM, the EC50 [5] was 13.9 µM and the EC50 [6] was 19.7 µM.
